First the molecules themselves.
B1: tRNA (parent)
chain: GUUCCGUUGGCGUAAUGGUAACGCGUCUCCCUCCUAAGGAGAAGACUGCGGGUUCGAGUCCCGUACGGAACG

This sample holds only a part of the variants without activity. A value given as a limit tells only on which side of the number the result lay.

The variants in the series derive from B1. Kind of series: yeast fitness relative to wild type (ratio to wild type); higher = fitter; tRNA-Arg(CCU), competitive growth, 37 C, YPD. In short, it runs like this: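 A pool of Saccharomyces cerevisiae strains, each with a tRNA-Arg(CCU) gene variant at the native genomic locus, was competed in YPD at 37°C for 24 hours across six parallel replicates. The variants had been chemically synthesised at a 3% per-site mutation rate over 69 sites, and gene amplicons before and after competition were read by 100-nucleotide paired-end sequencing. Darwinian fitness relative to wild type rested on changes in genotype frequencies. Genotypes required ≥ 100 starting reads, and estimates < 0.5 were set to 0.5.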
C11A A21G C34U A37G G52C A57U A69U: the yeast fitness is no more than 0.5.
For C11A A40G U53C the value was 0.619; for C11A A21C U64A, 0.688; for G10C U26A C49U C55G C60G, no more than 0.5.
With C11A C34A G58C, the yeast fitness is no more than 0.5.
Take C11A A36G A43C: the yeast fitness turned out to be 0.58.
As to C11A A21C U26G A65G A69C, the yeast fitness was found to be 0.525.
For C11A A42G U64A G67A the value was no more than 0.5; for C11A A42U, 0.724; for C11A C27U G56C, no more than 0.5.
For C11A A20U U47C the value was no more than 0.5.
As for C11A A42U G44C U54A C62U A65G, the figure is no more than 0.5; as for C11A C31U A69C A70G, no more than 0.5.
C11A C61U: the yeast fitness is 0.621.
As for C11A C61A, the figure is 0.613; as for C11A A21U C30A A45U C49U C55U, no more than 0.5; as for C11A C30G, no more than 0.5.
On to C11A C30U, for which the yeast fitness was determined as 0.598.
Turning to C11A C30A, the yeast fitness worked out at 0.523.
As to C11A C27A C33G A42C C66U, the yeast fitness is no more than 0.5.
Regarding C11A A14G, the yeast fitness is 0.628.
Take G10C U32A A43C C49A: the yeast fitness is no more than 0.5.
As to C11A C30A G52C A65G, the yeast fitness was no more than 0.5.
Take G10C U35G A43C U47C C55U: the yeast fitness is no more than 0.5.
In the case of C11A C24U C31U C61U G67A, the yeast fitness was no more than 0.5.
In the case of C11A C27A A40C A43G G48C A65G, the yeast fitness amounted to 0.541.
Take C11A C27G C61A: the yeast fitness is no more than 0.5.
Take C11A C30G C31U U32C G52A: the yeast fitness was 0.566.
C11A C34U: the yeast fitness amounted to 0.552.
As for G10C U35A A37U A43G, the figure is no more than 0.5; as for C11A G17A U35G, no more than 0.5; as for G10C U26A C49U, no more than 0.5.
As for G10C U35G A69C, the yeast fitness was no more than 0.5.
As for C11A C30U C49G G50A U64A, the figure is no more than 0.5.
As for G10C U64C, the figure is 0.618.
For C11A C34G A65U the value was no more than 0.5.
Turning to C11A C24U C31U G67A, the yeast fitness is no more than 0.5.
As for C11A A36U A40C, the figure is no more than 0.5; as for C11A A57G A69G, no more than 0.5; as for C11A A15G C61U A65U, no more than 0.5.
Regarding C11A A45C C55U, the yeast fitness is 0.517.
For C11A A65G C66U the value was 0.571; for G10C U16C A20G, no more than 0.5.
As for C11A C31A, the figure is 0.524; as for C11A C31U, 0.664; as for C11A A20C C29U U47C A70U, no more than 0.5.
For the variant C11A G18A C27U C34G A42C, the yeast fitness was no more than 0.5.
G10U U16A G25A C49U G50C: the yeast fitness was no more than 0.5.
For C11A C24U U32A U35C C55A G58A the value was no more than 0.5.
For C11A C31U C62A the value was no more than 0.5.
Take C11A C31U C62U: the yeast fitness came to 0.544.
For C11A A15U A20C C34G the value was no more than 0.5; for C11A A36C A43G G50C, no more than 0.5; for G10C U28G C33G C49U A69U, no more than 0.5.
With C11A G18C, the yeast fitness was no more than 0.5.
As for C11A C29G U54A, the figure is 0.69; as for C11A C29G A65U G68A, no more than 0.5; as for C11A A21C U26G A69C, no more than 0.5.
Take C11A A21U C49A: the yeast fitness was no more than 0.5.
For C11A A43G C61U the value was no more than 0.5; for C11A G18A C31U, 0.535.
Take C11A A69C: the yeast fitness stood at 0.671.
As for C11A A21G C34U A37G U47C A57G C62U, the figure is no more than 0.5; as for C11A C27G G67C, no more than 0.5.
For the variant C11A C55G C66A, the yeast fitness is no more than 0.5.
For G10U A14U the value was no more than 0.5; for C11A A43U A45C U53C, no more than 0.5; for G10C U32A G38C U64C, no more than 0.5.
For C11A C33G C34G C61A the value was no more than 0.5.
For C11A A43G G50C the value was no more than 0.5.
C11A C24G C30G A57U G68U: the yeast fitness is no more than 0.5.
Turning to C11A A15G G58C, the yeast fitness was found to be 0.505.
C11A C30G C31U U32C A42G G52A: the yeast fitness is no more than 0.5.
As for C11A C27U C60G, the figure is 0.532.
As for C11A G12C C33U A43C, the figure is no more than 0.5; as for G10C U16A C30U A57G, 0.646; as for G10U A20C C34A U53A U54G, no more than 0.5.
On to C11A A37C C49G C66A, for which the yeast fitness was no more than 0.5.
As for G10U G17A C24A C61G, the figure is no more than 0.5; as for C11A C27A G67A, 0.626; as for C11A C31G A70U, no more than 0.5.
C11A C22U C24G C30G: the yeast fitness is no more than 0.5.
For C11A A15G C61U the value was 0.528.
For C11A A15G C31A C60A the value was no more than 0.5.
Consider C11A A21U A43U A57G, for which the yeast fitness is no more than 0.5.
As for C11A A21C G39C, the yeast fitness was no more than 0.5.
C11A C27G G68A: the yeast fitness was no more than 0.5.
Regarding C11A C24U U32A U35C C55G, the yeast fitness is no more than 0.5.
Regarding C11A A15G C49U C66U, the yeast fitness is no more than 0.5.
For G10C U53A C66U the value was no more than 0.5; for C11A A45U C55U G68U, no more than 0.5.
For C11A C60A the value was no more than 0.5.
For G10C U13C U53C, the yeast fitness is 0.512.
On to C11A C30G A45U A57G C60A, for which the yeast fitness is no more than 0.5.
As for C11A A43U G48C C60G, the figure is no more than 0.5; as for C11A G18A A36G A42C, 0.711; as for C11A C22G C49G G68C A69C, no more than 0.5.
Turning to C11A C31G C60U, the yeast fitness was no more than 0.5.
For C11A C61U A65G G67C the value was no more than 0.5; for C11A C24G C34G, no more than 0.5.
For C11A C31A C66G A69U the value was no more than 0.5; for C11A A14U C30U C33A A36U A57G A69G, no more than 0.5; for G10U U32A G38C U64C, no more than 0.5.
Take C11A C22U G44C C60U A69G: the yeast fitness was 0.597.
Take C11A C29G A57G C66A: the yeast fitness is no more than 0.5.
With G10C U16A C30U, the yeast fitness came out at 0.54.
Regarding C11A A20G C62A, the yeast fitness came to 0.605.
As for C11A A37U C49G C60G C62G, the figure is no more than 0.5.
For C11A A14C C34A the value was 0.58.
In the case of C11A A15U C34A G39C A40C G56C C61G C62G G68C, the yeast fitness is no more than 0.5.
As for C11A A21C C30U, the figure is 0.678; as for C11A C22G U53C C66U, no more than 0.5; as for C11A C27U C49A, 0.752.
As for C11A A20G, the figure is 0.556; as for C11A A20U, 0.681.
Turning to C11A A37U U54C, the yeast fitness was 0.678.
Consider C11A G12A A20C C29U, for which the yeast fitness was no more than 0.5.
As for C11A C46A, the yeast fitness was 0.745.
As for C11A C46G, the figure is 0.651.
As for C11A C33U A43U G67A, the figure is no more than 0.5; as for C11A G12A G48A G50A, no more than 0.5.
For C11A A15U A20G the value was no more than 0.5.
Turning to C11A A15C C24A C27A G41C G56A, the yeast fitness came to 0.542.
C11A C29A U32C C66U: the yeast fitness is no more than 0.5.
G10C U19G C29U U54A: the yeast fitness is no more than 0.5.
For C11A C46U C62A A65C the value was no more than 0.5; for C11A A14U C24U C34G U35A A36C C61A, no more than 0.5; for C11A A15G C34G G52C C61U, no more than 0.5.
For G10C U26A the value was 0.71.
For G10C U16G C31A U32G C55U the value was no more than 0.5.
As to C11A A43G U47C A65C, the yeast fitness is no more than 0.5.
For C11A A20C C29U the value was 0.564.
For C11A C49A C61G the value was 0.53; for C11A C33U C60G, 0.531.
As to G10U G17A C24A C62U C66U, the yeast fitness is no more than 0.5.
As for C11A C27A C29U G58A, the figure is no more than 0.5; as for C11A C29G, 0.654; as for C11A G12C, 0.612.
For C11A C27U G44U U64G A65G the value was 0.593.
As for C11A A42G U53G, the figure is no more than 0.5; as for C11A C22G C34A G41A A70U, no more than 0.5.
Turning to G10U A14U G44C, the yeast fitness amounted to 0.646.
Regarding C11A A14U C30U C33A A36U A57G, the yeast fitness was no more than 0.5.
For C11A C30G A45U G56C, the yeast fitness is no more than 0.5.
In the case of C11A C29G A57G, the yeast fitness was no more than 0.5.
Regarding C11A C29U C33U, the yeast fitness was no more than 0.5.
For G10C U32A C61G A70U, the yeast fitness was no more than 0.5.
Take C11A C27G: the yeast fitness was determined as 0.589.
For G10U C11G C24U C34U C46A the value was no more than 0.5; for C11A A20G C55U C61A, no more than 0.5.
For C11A A65C the value was 0.607.
As for C11A C24A U26A G44C, the figure is no more than 0.5; as for C11A C29U A43C, 0.599.
Turning to C11A C29A G67C, the yeast fitness is no more than 0.5.
For G10U C27G G39A G67A, the yeast fitness is no more than 0.5.
In the case of C11A C24U, the yeast fitness was 0.61.
Turning to C11A A14U C30G, the yeast fitness was no more than 0.5.
As for G10C U28G C33G C49U, the figure is no more than 0.5.
With C11A A20G U59G, the yeast fitness was no more than 0.5.
As for G10C U32C A42C, the figure is no more than 0.5; as for G10C U26A C61G A70C, no more than 0.5.
For G10C U19A the value was 0.612; for G10C U19G, 0.552; for C11A A21C, 0.557.
Regarding C11A A21U, the yeast fitness was found to be 0.606.
Take C11A C66G: the yeast fitness was 0.613.
As to G10C U47A A57C, the yeast fitness is no more than 0.5.
